Experimental data reported in ChEMBL document CHEMBL1148494, “Comparison between 5,10,15,20-tetraaryl- and 5,15-diarylporphyrins as photosensitizers: synthesis, photodynamic activity, and quantitative structure-activity relationship modeling” (J Med Chem, 2006).
Where “and” joins values, the source holds several entries; their conditions need not be identical. Equal entries are not always repeated.

Tested on: HCT-116
Assay: Cytotoxicity against human HCT116 cell line
Format: functional, cell-based
Procedure, shortened: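 HCT116 cells kept in DMEM, seeded at 5 × 10⁴ cells/mL, grown 48 h, then exposed to a range of PS concentrations for 24 h. PS medium swapped for PBS; visible light from a tungsten-halogen lamp for 2 h (22 mW/cm², 158.4 J/cm²). Then 24 h at 37 °C in drug-free medium. MTT 0.4 mg/mL final for 3 h; formazan in DMSO read at 570 nm. IC50 by nonlinear regression, mean of three replicates ± SE.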

| SMILES | IC50 |
| --- | --- |
| C1=Cc2cc3ccc([nH]3)c(-c3ccccc3)c3ccc(cc4nc(cc1n2)C=C4)[nH]3 | 0.00123 µg/mL and 3.2 nM |
| C1=Cc2nc1cc1ccc([nH]1)c(-c1ccccc1)c1nc(cc3ccc([nH]3)c2-c2ccccc2)C=C1 | 0.00263 µg/mL and 5.66 nM |
| COc1cc(-c2c3nc(cc4ccc(cc5nc(cc6ccc2[nH]6)C=C5)[nH]4)C=C3)cc(OC)c1OC | 0.00229 µg/mL and 4.8 nM |
| Oc1ccc(-c2c3nc(cc4ccc([nH]4)c(-c4ccccc4)c4nc(cc5ccc2[nH]5)C=C4)C=C3)cc1 | 0.00335 µg/mL and 7.01 nM |
| COc1ccc(-c2c3nc(cc4ccc([nH]4)c(-c4ccc(OC)cc4)c4nc(cc5ccc2[nH]5)C=C4)C=C3)cc1 | 0.0274 µg/mL and 52.5 nM |
| C1=Cc2nc1cc1ccc([nH]1)c(-c1ccccc1)c1ccc(cc3nc(c2-c2ccccc2)CC3)[nH]1 | 0.00151 µg/mL and 3.26 nM |
| COc1cc(-c2c3nc(cc4ccc([nH]4)c(-c4cc(OC)c(OC)c(OC)c4)c4ccc(cc5nc2C=C5)[nH]4)C=C3)cc(OC)c1OC | 0.00632 µg/mL and 9.84 nM |
| Oc1cccc(-c2c3nc(cc4ccc([nH]4)c(-c4cccc(O)c4)c4nc(cc5ccc2[nH]5)C=C4)C=C3)c1 | 0.00351 µg/mL and 7.09 nM |
| Oc1cc(-c2c3nc(c(-c4ccccc4)c4ccc([nH]4)c(-c4ccccc4)c4nc(c(-c5ccccc5)c5ccc2[nH]5)C=C4)C=C3)cc(O)c1O | 0.0353 µg/mL and 53.3 nM |
| Oc1cccc(-c2c3nc(cc4ccc([nH]4)c(-c4ccccc4)c4nc(cc5ccc2[nH]5)C=C4)C=C3)c1 | 0.00051 µg/mL and 1.06 nM |
| COc1cccc(-c2c3nc(cc4ccc([nH]4)c(-c4ccccc4)c4nc(cc5ccc2[nH]5)C=C4)C=C3)c1 | 0.00293 µg/mL and 5.94 nM |
| COc1ccc(-c2c3nc(c(-c4ccccc4)c4ccc([nH]4)c(-c4ccccc4)c4nc(c(-c5ccccc5)c5ccc2[nH]5)C=C4)C=C3)cc1 | 0.894 µg/mL and 1.39 µM |
| Oc1cc(-c2c3nc(cc4ccc([nH]4)c(-c4ccccc4)c4nc(cc5ccc2[nH]5)C=C4)C=C3)cc(O)c1O | 0.00497 µg/mL and 9.75 nM |
| COc1ccc(-c2c3nc(cc4ccc(cc5nc(cc6ccc2[nH]6)C=C5)[nH]4)C=C3)cc1 | 0.00077 µg/mL and 1.85 nM |
| Oc1cccc(-c2c3nc(c(-c4ccccc4)c4ccc([nH]4)c(-c4ccccc4)c4nc(c(-c5ccccc5)c5ccc2[nH]5)C=C4)C=C3)c1 | 0.217 µg/mL and 344 nM |
| Oc1ccc(-c2c3nc(c(-c4ccccc4)c4ccc([nH]4)c(-c4ccccc4)c4nc(c(-c5ccccc5)c5ccc2[nH]5)C=C4)C=C3)cc1 | 0.145 µg/mL and 230 nM |
| COc1cccc(-c2c3nc(cc4ccc([nH]4)c(-c4cc(OC)c(OC)c(OC)c4)c4nc(cc5ccc2[nH]5)C=C4)C=C3)c1 | 0.00921 µg/mL and 15.8 nM |
| COc1cccc(-c2c3nc(cc4ccc([nH]4)c(-c4cccc(OC)c4)c4nc(cc5ccc2[nH]5)C=C4)C=C3)c1 | 0.0129 µg/mL and 24.7 nM |
| COc1cc(-c2c3nc(c(-c4ccccc4)c4ccc([nH]4)c(-c4ccccc4)c4nc(c(-c5ccccc5)c5ccc2[nH]5)C=C4)C=C3)cc(OC)c1OC | 0.709 µg/mL and 1.01 µM |
| COc1ccc(-c2c3nc(cc4ccc([nH]4)c(-c4ccccc4)c4nc(cc5ccc2[nH]5)C=C4)C=C3)cc1 | 0.00606 µg/mL and 12.3 nM |
| COc1cc(-c2c3nc(cc4ccc([nH]4)c(-c4ccccc4)c4nc(cc5ccc2[nH]5)C=C4)C=C3)cc(OC)c1OC | 0.00428 µg/mL and 7.75 nM |
| COc1ccc(-c2c3nc(cc4ccc([nH]4)c(-c4cc(OC)c(OC)c(OC)c4)c4nc(cc5ccc2[nH]5)C=C4)C=C3)cc1 | 0.00903 µg/mL and 15.5 nM |
| COc1cccc(-c2c3nc(c(-c4ccccc4)c4ccc([nH]4)c(-c4ccccc4)c4nc(c(-c5ccccc5)c5ccc2[nH]5)C=C4)C=C3)c1 | 0.0998 µg/mL and 155 nM |
| COc1ccc(-c2c3nc(c(-c4ccc(OC)cc4)c4ccc([nH]4)c(-c4cc(OC)c(OC)c(OC)c4)c4nc(c(-c5ccc(OC)cc5)c5ccc2[nH]5)C=C4)C=C3)cc1 | > 1.5 µg/mL and > 1.89 µM |
| Oc1cccc(-c2c3nc(c(-c4cccc(O)c4)c4ccc([nH]4)c(-c4cccc(O)c4)c4nc(c(-c5cccc(O)c5)c5ccc2[nH]5)CC4)C=C3)c1 [TEMOPORFIN] | 0.00517 µg/mL and 7.6 nM |
